We go through one compound from ChEMBL document CHEMBL3526116, “Toxicological evaluation of acyl glucuronides of nonsteroidal anti-inflammatory drugs using human embryonic kidney 293 cells stably expressing human UDP-glucuronosyltransferase and human hepatocytes” (Drug Metab Dispos, 2011).

In data set [1] the test system is HEK293. As to the kind of experiment: Cytotoxicity against HEK293 cells expressing UGT assessed as LDH leakage at 0.1 mM after 6 to 24 hrs by spectrophotometric analysis relative to total cell LDH level. It is filed as ADME, cell-based. To be noted: human, hek293, 100 µM. The gist of the method: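 Stable UGT-expressing or mock HEK293 lines in DMEM with 0.5% FBS, 2 x 10^4 cells/well, drug for 6, 12 or 24 h. LDH released into medium read at 490 nm (690 nm reference); percentage calculated against maximum release from control cells lysed with 1% Triton X-100.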

The test system of data set [2] is HEK293. Put plainly: Cytotoxicity against HEK293 cells expressing UGT1A4 assessed as decrease in cell viability at 0.1 mM by MTT assay. To be noted: human, hek293, 100 µM; TDE = time-dependent effect. It is filed as ADME, cell-based.
Data set [3] has as its system HEK293. Put plainly: Genotoxicity in HEK293 cells expressing UGT1A3 assessed as DNA strand breaks at 0.1 mM after 24 hrs by comet assay. It is filed as toxicity, cell-based. To be noted: human, hek293, 24 h, 100 µM. In short, it runs like this: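 HEK293 cells stably expressing UGT1A3, seeded 24 h before treatment and exposed 24 h in 0.5% FBS DMEM (vehicle 0.1% DMSO). Alkaline comet assay: low-melting agarose embedding, lysis pH 10 for 1 h at 4°C, 30 min unwinding in NaOH/EDTA, electrophoresis 300 mA for 20 min, ethidium bromide stain. Tail extent moment scored on 150-180 cells over more than 3 experiments, median (IQR).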

The test system of data set [4] is HEK293. As to the kind of experiment: Cytotoxicity against HEK293 cells expressing UGT1A4 assessed as decrease in cell viability by measuring intracellular ATP content at 0.1 mM by CellTiter-Glo luminescent assay. Format: ADME, cell-based. To be noted: human, hek293, 100 µM; TDE = time-dependent effect. The gist of the method:
(§1)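 UGT1A3 or UGT1A4 stable HEK293 cells, 2 x 10^4 cells/well in 0.1 mL DMEM with 0.5% FBS, drug for 6, 12 or 24 h. Viability from intracellular ATP via CellTiter-Glo luminescence, expressed as percent of control cells. Mean ± SD of triplicates.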

Data set [5] deals with HEK293. Put plainly: Cytotoxicity against HEK293 cells expressing UGT1A3 assessed as decrease in cell viability at 0.1 mM by MTT assay. To be noted: human, hek293, 100 µM; TDE = time-dependent effect. Format: ADME, cell-based.
For data set [6], the target named is T1, UDP-glucuronosyltransferase 1A3 (Homo sapiens, UniProt P35503).
T1 sequence (P35503 whole entry): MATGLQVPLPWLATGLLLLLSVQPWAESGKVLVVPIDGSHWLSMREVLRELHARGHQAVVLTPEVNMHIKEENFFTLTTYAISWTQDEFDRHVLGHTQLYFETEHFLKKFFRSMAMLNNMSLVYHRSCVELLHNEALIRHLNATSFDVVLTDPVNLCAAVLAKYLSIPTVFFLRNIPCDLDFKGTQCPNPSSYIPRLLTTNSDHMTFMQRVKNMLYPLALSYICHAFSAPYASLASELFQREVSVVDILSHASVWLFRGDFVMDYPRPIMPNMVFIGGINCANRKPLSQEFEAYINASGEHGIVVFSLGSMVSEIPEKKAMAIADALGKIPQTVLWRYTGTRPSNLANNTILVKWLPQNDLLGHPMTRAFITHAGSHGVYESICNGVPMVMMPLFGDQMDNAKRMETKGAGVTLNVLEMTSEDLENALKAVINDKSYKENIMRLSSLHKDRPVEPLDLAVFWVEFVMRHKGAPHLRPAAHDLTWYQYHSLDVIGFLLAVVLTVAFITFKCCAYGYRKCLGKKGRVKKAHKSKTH
Put plainly: Activity of human UGT1A3 expressed in HEK293 cells assessed as enzyme-mediated diclofenac acyl-beta-D-glucuronide formation at 0.1 mM measured at 24 hrs by LC-MS/MS analysis. It is filed as ADME, cell-based. To be noted: hek293, 24 h, 100 µM. The gist of the method:
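HEK293 stably expressing human UGT1A3 (G418-selected), 2 x 10^5 cells/well in 1 mL DMEM with 0.5% FBS, exposed immediately to drug for 6, 12 or 24 h; DMSO ≤0.1% final. Cells and medium separated by centrifugation, cell fraction resuspended in PBS; aliquots mixed 1:1 with methanol/acetic acid (100:1), spun, supernatant analysed by LC-MS/MS. Triplicate determinations, mean ± SD.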

The test system of data set [7] is HEK293. As to the kind of experiment: Cytotoxicity against HEK293 cells expressing UGT assessed as decrease in cell viability at 0.1 mM measured up to 72 hrs by MTT assay. It is filed as ADME, cell-based. To be noted: human, hek293, 72 h, 100 µM. In short, it runs like this: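 Mock and UGT1A3/UGT1A4 stable HEK293 cells given drug for up to 72 h; viability measured by WST-8-based MTT assay.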

Data set [8] relates to HEK293. As to the kind of experiment: Cytotoxicity against HEK293 cells expressing UGT1A3 assessed as decrease in cell viability by measuring intracellular ATP content at 0.1 mM by CellTiter-Glo luminescent assay. Format: ADME, cell-based. To be noted: human, hek293, 100 µM; TDE = time-dependent effect. The gist of the method:
as §1

The target in data set [9] is T2, UDP-glucuronosyltransferase 1A4 (Homo sapiens, UniProt P22310).
T2 sequence (P22310 whole entry): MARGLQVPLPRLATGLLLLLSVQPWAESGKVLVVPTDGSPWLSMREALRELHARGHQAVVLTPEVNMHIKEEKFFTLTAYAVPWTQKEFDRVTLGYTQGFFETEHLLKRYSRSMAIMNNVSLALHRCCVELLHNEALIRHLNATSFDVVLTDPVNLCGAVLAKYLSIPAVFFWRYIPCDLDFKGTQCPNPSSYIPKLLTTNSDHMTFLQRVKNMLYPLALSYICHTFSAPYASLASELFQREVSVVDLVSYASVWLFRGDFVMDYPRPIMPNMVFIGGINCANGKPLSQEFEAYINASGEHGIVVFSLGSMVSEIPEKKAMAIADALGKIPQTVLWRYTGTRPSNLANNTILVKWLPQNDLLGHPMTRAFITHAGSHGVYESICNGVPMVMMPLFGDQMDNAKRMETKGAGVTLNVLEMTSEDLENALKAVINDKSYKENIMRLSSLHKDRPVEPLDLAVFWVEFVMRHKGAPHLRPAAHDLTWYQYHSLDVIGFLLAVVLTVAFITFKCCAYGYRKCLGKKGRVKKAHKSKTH
Put plainly: Activity of human UGT1A4 expressed in HEK293 cells assessed as enzyme-mediated diclofenac acyl-beta-D-glucuronide formation at 0.1 mM measured at 24 hrs by LC-MS/MS analysis. It is filed as ADME, cell-based. To be noted: hek293, 24 h, 100 µM. The gist of the method:
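HEK293 stably expressing human UGT1A4, 2 x 10^5 cells/well in DMEM with 0.5% FBS, drug exposure 6–24 h, DMSO ≤0.1% final. Acyl glucuronide in cell fraction and medium measured by LC-MS/MS after methanol/acetic acid (100:1) precipitation and centrifugation. Triplicate determinations.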

Data set [10] concerns HEK293. As to the kind of experiment: Cytotoxicity against mock transfected HEK293 cells assessed as decrease in cell viability at 0.1 mM […]. Format: cell-based. To be noted: human, hek293, 100 µM; TDE = time-dependent effect.
The test system of data set [11] is Hepatocyte. As to the kind of experiment: Cellular uptake in human hepatocytes at 0.1 mM measured at 6 hrs by LC-MS/MS analysis in absence of acyl glucuronidation inhibitor (-)-borneol. Format: ADME, cell-based. To be noted: 100 µM. The gist of the method:
(§2)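 Cryopreserved pooled human hepatocytes on collagen-coated wells, 2 × 10^5 cells/well in HCM medium with 0.5% FBS, preincubated 30 min with or without 1 mM (-)-borneol, then drug for 6 h; DMSO ≤0.2% final. Parent drug in cell fraction measured by LC-MS/MS after methanol/acetic acid extraction. Mean ± SD of triplicates.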

The test system of data set [12] is HEK293. Put plainly: Cytotoxicity against mock transfected HEK293 cells assessed as decrease in cell viability by measuring intracellular ATP content at 0.1 mM by CellTiter-Glo luminescent assay. It is filed as cell-based. To be noted: human, hek293, 100 µM; TDE = time-dependent effect. The gist of the method: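 Mock-transfected HEK293 cells seeded at 2 x 10^4 cells/well in DMEM with 0.5% FBS, drug added at once and incubated 6, 12 or 24 h. Viability read either by WST-8 (CCK-8) formazan absorbance at 450 nm or by intracellular ATP luminescence (CellTiter-Glo), as percent of control cells; mean ± SD of triplicates. Final DMSO ≤0.1%.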

Data set [13] deals with Hepatocyte. Put plainly: Cellular uptake in human hepatocytes at 0.1 mM measured at 6 hrs by LC-MS/MS analysis in presence of acyl glucuronidation inhibitor (-)-borneol. To be noted: 100 µM. It is filed as ADME, cell-based. The gist of the method:
as §2

For data set [14], the system named is HEK293. Put plainly: Cytotoxicity against HEK293 cells expressing UGT1A3 assessed as decrease in cell viability at 0.1 mM measured at 24 hrs by MTT assay. It is filed as ADME, cell-based. To be noted: human, hek293, 24 h, 100 µM.

Take `O=C([O-])Cc1ccccc1Nc1c(Cl)cccc1Cl.[Na+]` [DICLOFENAC SODIUM]: the Activity is reported as less than 5.4% with HEK293 [1]; “tde” in the data set with HEK293 [2]; “Non-toxic” in the data set with HEK293 [3]; “tde” with HEK293 [4]; “tde” in the data set on HEK293 [5]; “Non-toxic” in the data set with HEK293 [7]. The Activity entry in the data set with HEK293 [8] is given as “tde”; in the data set on HEK293 [10], “tde”; in the data set on HEK293 [12] it was “tde”; with HEK293 [14] it was “Non-toxic”. Besides, the Drug metabolism result in data set [6] is on record as “metabolite_detected”; in data set [9], “metabolite_not_detected”. Also, the Drug uptake entry with Hepatocyte [11] and in the data set on Hepatocyte [13] was “Active” in each case.
